Laboratory results from ChEMBL document CHEMBL4725476, “Fluorescent Probes for Ecto-5'-nucleotidase (CD73)” (ACS Med Chem Lett, 2020).
Calls of active or inactive are those of the source. The rule behind the calls is not given here.

Experiments:
[1] = Selectivity index, ratio of Ki for rat C-terminal His-tagged CD73 expressed in Sf9 cells to Ki for recombinant human C-terminal His-tagged CD73 (27 to 549 residues) expressed in Sf9 cells
How it was run: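 Ki values were measured in a radiometric assay with [3H]AMP substrate against rat and human recombinant soluble CD73 expressed in Sf9 insect cells. Residual [3H]AMP was precipitated with lanthanum chloride and removed by filtration, and [3H]adenosine was quantified by liquid scintillation counting. Ki came from full-curve IC50 via Cheng–Prusoff, 3 separate experiments. The ratio is rat Ki over human Ki.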

[2] = target: T1, 5'-nucleotidase (Mus musculus) (UniProt Q61503); assay: Inhibition of CD73 in C57BL/6 mouse retina incubated for 1 hr by microscopic analysis; format: tissue-based
T1 sequence (whole entry): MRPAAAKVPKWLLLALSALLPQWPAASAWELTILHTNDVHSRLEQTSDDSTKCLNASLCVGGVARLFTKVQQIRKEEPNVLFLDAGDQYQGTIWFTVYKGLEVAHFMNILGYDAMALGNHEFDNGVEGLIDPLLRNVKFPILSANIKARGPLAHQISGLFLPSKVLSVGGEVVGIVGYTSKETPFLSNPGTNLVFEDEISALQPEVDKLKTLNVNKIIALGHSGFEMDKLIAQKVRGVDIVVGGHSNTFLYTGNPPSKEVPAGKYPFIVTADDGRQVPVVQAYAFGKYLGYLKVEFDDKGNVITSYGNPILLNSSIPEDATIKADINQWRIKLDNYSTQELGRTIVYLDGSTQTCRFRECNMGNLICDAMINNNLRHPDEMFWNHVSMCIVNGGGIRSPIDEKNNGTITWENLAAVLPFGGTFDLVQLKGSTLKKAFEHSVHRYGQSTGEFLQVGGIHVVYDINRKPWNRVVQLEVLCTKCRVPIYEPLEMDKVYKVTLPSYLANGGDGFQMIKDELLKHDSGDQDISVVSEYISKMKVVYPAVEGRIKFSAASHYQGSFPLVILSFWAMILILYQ
How it was run: (§1)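 Eyeballs enucleated from wild-type and CD73 knockout mice (targeted gene disruption). Free-floating vibratome-cut eye sections costained with rabbit anti-rat CD73 and chicken anti-vimentin antibodies. Then incubated with fluorochrome-conjugated second-stage antibodies together with fluorescein-labeled inhibitor. Nuclei counterstained with DAPI; read by immunofluorescence microscopy.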

5'-nucleotidase [3] = target: T2, 5'-nucleotidase (Rattus norvegicus, UniProt P21588); assay: Inhibition of recombinant rat CD73 expressed in Sf9 cells using [2,8-3H]-AMP as substrate incubated for 25 mins by scintillation counting method
T2 sequence (P21588 whole entry): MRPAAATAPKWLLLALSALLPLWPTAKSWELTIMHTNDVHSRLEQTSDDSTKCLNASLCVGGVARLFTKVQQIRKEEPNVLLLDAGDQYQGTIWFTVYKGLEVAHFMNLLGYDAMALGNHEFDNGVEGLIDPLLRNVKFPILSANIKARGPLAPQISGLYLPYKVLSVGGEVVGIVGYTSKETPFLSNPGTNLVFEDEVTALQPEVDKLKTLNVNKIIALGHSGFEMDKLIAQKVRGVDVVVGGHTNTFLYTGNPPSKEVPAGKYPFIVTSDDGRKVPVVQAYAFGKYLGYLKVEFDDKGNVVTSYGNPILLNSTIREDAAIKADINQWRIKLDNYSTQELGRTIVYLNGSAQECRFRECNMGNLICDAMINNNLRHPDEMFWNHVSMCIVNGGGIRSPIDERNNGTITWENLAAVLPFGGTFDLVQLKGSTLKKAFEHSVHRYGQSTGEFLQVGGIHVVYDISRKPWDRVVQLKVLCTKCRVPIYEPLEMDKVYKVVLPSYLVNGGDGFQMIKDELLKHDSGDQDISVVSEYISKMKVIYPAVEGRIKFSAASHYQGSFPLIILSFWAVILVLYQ
How it was run: (§2)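 Radiometric CD73 assay using [3H]AMP substrate. Enzyme sources: human and rat recombinant soluble CD73 from Sf9 insect cells, or membrane preparations of MDA-MB-231 cells with native CD73. After incubation, unreacted [3H]AMP precipitated with lanthanum chloride and removed by filtration. [3H]adenosine in filtrate quantified by liquid scintillation counting. Full concentration-inhibition curves; Ki from IC50 via Cheng–Prusoff. Means ± SEM of 3 separate experiments.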

[4] = target: T3, Ectonucleoside triphosphate diphosphohydrolase 2 (Homo sapiens) (UniProt Q9Y5L3); assay: Inhibition of human NTPDase 2 expressed in […] cells using ATP as substrate at 50 uM incubated for 5 mins followed by substrate addition and measured after 30 mins by capillary electrophoresis method; format: cell-based
T3 sequence (whole entry): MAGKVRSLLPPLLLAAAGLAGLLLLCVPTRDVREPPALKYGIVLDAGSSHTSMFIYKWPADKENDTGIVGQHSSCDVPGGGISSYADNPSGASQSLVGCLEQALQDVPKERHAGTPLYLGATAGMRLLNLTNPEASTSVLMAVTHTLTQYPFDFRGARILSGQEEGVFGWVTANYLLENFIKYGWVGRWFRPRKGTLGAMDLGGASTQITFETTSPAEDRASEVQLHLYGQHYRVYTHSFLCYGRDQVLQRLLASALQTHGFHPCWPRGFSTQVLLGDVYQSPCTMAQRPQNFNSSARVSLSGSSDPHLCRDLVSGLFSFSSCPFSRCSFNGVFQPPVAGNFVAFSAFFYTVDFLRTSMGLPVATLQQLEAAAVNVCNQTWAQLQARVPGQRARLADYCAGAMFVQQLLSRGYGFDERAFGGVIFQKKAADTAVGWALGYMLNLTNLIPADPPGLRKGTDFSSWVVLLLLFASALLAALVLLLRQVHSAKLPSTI

[5] = Metabolic stability in human liver microsomes assessed as intrinsic clearance measured for 60 mins; format: ADME, Microsome; conditions: read-out: CLH
How it was run: (§3)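 Stability of the probe tested by incubation with human liver microsomes. Intrinsic clearance expressed per mg microsomal protein; half-life derived from the clearance.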

[6] = target: T4, Ectonucleoside triphosphate diphosphohydrolase 1 (Homo sapiens) (UniProt P49961); assay: Inhibition of human NTPDase 1 expressed in […] cells using ATP as substrate at 50 uM incubated for 5 mins followed by substrate addition and measured after 30 mins by capillary electrophoresis method; format: cell-based
T4 sequence (whole entry): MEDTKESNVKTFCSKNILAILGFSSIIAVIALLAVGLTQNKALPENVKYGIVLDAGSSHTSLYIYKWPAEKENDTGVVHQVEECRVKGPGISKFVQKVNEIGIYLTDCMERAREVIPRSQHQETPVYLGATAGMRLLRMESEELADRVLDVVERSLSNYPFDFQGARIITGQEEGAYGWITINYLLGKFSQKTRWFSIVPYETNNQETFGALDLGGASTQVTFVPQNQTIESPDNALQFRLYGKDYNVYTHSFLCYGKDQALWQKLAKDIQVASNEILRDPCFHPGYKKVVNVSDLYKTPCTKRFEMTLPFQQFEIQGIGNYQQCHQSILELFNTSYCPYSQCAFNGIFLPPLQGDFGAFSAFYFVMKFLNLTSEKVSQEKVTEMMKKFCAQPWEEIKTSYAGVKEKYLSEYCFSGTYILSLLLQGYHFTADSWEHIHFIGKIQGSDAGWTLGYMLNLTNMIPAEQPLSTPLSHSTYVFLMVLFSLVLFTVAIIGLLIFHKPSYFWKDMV

[7] = target: T5, Ectonucleoside triphosphate diphosphohydrolase 8 (Homo sapiens) (UniProt Q5MY95); assay: Inhibition of human NTPDase 8 expressed in […] cells using ATP as substrate at 50 uM incubated for 5 mins followed by substrate addition and measured after 30 mins by capillary electrophoresis method; format: cell-based
T5 sequence (whole entry): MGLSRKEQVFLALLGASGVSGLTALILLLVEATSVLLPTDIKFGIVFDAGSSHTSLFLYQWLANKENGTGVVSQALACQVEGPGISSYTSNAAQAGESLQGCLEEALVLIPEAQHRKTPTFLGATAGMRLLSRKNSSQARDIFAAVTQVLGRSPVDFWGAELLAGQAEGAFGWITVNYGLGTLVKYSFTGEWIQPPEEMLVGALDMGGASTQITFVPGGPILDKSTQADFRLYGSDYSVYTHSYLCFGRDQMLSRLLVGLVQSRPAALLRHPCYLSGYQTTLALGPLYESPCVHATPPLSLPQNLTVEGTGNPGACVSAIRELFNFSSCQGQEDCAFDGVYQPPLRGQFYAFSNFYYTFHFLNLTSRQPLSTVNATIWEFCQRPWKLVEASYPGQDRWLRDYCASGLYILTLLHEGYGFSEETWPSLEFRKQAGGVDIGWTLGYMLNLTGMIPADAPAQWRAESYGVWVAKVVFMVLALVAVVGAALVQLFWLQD

MDA-MB-231 = assay: Cytotoxicity against human MDA-MB-231 cells assessed as reduction in cell growth at 10000 nM incubated for 24 hrs by FACS analysis; format: cell-based; conditions: mda-mb-231, 24 h, 10 µM
5'-nucleotidase [8] = target: T6, 5'-nucleotidase (Homo sapiens, UniProt P21589); assay: Inhibition of CD73 in human MDA-MB-231 cells incubated for 30 mins by anti-CD73 antibody and alexa flour 633 staining based confocal microscopy analysis; format: cell-based
How it was run: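 MDA-MB-231 cells grown on cover slips were stained with rabbit anti-human CD73 antibody (h5NT-1L), then incubated with Alexa Fluor 633 goat anti-rabbit IgG secondary together with the fluorescein-labelled CD73 inhibitor. Nuclei were counterstained with DAPI. Cell-surface CD73 and probe binding were imaged by confocal microscopy.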

5'-nucleotidase [9] = target: T6, 5'-nucleotidase; assay: Inhibition of recombinant human C-terminal His-tagged CD73 (27 to 549 residues) expressed in Sf9 cells using [2,8-3H]-AMP as substrate incubated for 25 mins by scintillation counting method; how it was run: as §2
[10] = target: T7, Ectonucleoside triphosphate diphosphohydrolase 3 (Homo sapiens) (UniProt O75355); assay: Inhibition of human NTPDase 3 expressed in […] cells using ATP as substrate at 50 uM incubated for 5 mins followed by substrate addition and measured after 30 mins by capillary electrophoresis method; format: cell-based
T7 sequence (whole entry): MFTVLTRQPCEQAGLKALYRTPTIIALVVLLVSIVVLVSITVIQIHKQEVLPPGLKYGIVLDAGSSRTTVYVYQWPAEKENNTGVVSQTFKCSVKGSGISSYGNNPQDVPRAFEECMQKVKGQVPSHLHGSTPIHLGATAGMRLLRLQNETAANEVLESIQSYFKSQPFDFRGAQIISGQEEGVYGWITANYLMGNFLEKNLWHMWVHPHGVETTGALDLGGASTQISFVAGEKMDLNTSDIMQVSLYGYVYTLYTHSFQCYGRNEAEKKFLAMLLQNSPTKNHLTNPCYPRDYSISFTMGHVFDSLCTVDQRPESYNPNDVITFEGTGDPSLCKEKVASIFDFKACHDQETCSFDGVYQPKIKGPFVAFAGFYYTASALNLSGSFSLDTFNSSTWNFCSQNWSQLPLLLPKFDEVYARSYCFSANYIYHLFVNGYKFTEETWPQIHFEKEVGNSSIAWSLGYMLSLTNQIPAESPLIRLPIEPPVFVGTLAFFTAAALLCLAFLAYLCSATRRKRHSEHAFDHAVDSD

[11] = target: P2Y purinoceptor 12 (Homo sapiens) (UniProt Q9H244); assay: Effect on human P2Y12 expressed in […] cells assessed as beta arrestin recruitment at 10 uM by beta-arrestin assay; format: functional, cell-based; conditions: CHO-K1
Retina = assay: Effect on C57BL/6 mouse retina with CD73-/- deficient incubated for 1 hr by microscopic analysis; format: ADME, tissue-based; how it was run: as §1
A549 = assay: Cytotoxicity against human A549 cells assessed as reduction in cell growth at 1000 nM incubated for 48 hrs by CCK8 assay; format: cell-based; conditions: a549, 48 h, 1 µM
[12] = Metabolic stability in human liver microsomes assessed as half life measured for 60 mins; format: ADME, Microsome; how it was run: as §3
5'-nucleotidase [13] = target: T6, 5'-nucleotidase; assay: Inhibition of CD73 in human MDA-MB-231 cells using [2,8-3H]-AMP as substrate incubated for 25 mins by scintillation counting method; format: cell-based; how it was run: as §2

T6 sequence (P21589 whole entry): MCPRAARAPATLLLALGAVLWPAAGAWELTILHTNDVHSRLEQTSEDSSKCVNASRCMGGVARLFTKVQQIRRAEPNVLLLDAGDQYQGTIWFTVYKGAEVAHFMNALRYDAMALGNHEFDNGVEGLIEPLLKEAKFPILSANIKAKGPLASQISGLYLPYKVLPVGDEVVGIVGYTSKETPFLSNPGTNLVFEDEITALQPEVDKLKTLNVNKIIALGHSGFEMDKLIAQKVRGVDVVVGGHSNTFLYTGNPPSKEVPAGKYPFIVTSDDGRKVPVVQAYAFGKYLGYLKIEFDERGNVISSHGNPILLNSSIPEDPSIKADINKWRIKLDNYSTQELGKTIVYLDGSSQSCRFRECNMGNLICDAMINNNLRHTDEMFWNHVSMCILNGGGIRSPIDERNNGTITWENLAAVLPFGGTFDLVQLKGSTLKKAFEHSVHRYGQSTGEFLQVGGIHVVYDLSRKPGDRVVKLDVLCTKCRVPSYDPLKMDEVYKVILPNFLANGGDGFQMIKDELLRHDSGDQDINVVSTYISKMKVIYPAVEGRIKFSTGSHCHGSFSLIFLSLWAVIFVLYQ
Sequence of P2Y purinoceptor 12 (Homo sapiens) (Q9H244 whole entry): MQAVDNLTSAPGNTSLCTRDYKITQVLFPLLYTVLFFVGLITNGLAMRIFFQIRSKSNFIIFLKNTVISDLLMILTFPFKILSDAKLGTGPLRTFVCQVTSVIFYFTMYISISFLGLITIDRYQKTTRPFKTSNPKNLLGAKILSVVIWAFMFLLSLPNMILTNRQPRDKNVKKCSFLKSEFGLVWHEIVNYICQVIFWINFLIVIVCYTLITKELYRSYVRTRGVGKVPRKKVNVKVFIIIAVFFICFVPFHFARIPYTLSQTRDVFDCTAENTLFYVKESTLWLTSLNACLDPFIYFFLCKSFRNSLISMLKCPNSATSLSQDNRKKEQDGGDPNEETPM

Row | inhibition [2] | Ki (5'-nucleotidase [3]) [nM] | inhibition [4] | microsomal CLint [5] [µL/min/mg] | inhibition [6] | inhibition [7] | inhibition (5'-nucleotidase [8]) | Ki (5'-nucleotidase [9]) [nM] | inhibition [10] | Activity [11] | half-life [12] [h] | Ki (5'-nucleotidase [13]) [nM] | SMILES | Ratio Ki [1] | Activity (MDA-MB-231) | Activity (Retina) | Activity (A549)
1 | Active | 26 | inactive | 12 | inactive | inactive | Active | 2.98 | inactive | inactive | 1.93 | 4.59 | O=C(NCCCCCCNC(=O)c1ccc2c(c1)C1(OC2=O)c2ccc(O)cc2Oc2cc(O)ccc21)c1ccc(CNc2ncnc3c2ncn3[C@@H]2O[C@H](COP(=O)(O)CP(=O)(O)O)[C@@H](O)[C@H]2O)cc1 | 8 | Non-Toxic | Non-Toxic | Non-Toxic
2 | Active |  |  |  |  |  | Active | 12.6 |  |  |  |  | O=C(NCCOCCOCCNC(=O)c1ccc2c(c1)C1(OC2=O)c2ccc(O)cc2Oc2cc(O)ccc21)c1ccc(CNc2ncnc3c2ncn3[C@@H]2O[C@H](COP(=O)(O)CP(=O)(O)O)[C@@H](O)[C@H]2O)cc1 |  | Non-Toxic | Non-Toxic | Non-Toxic
